# Compound activity (PubChem BioAssay)
# Sampled rows, rich in hits. Any-hit rate of the full collection: about 3.3%.
# FGF22 binding – binders of human FGF22 protein, primary screen, FGF22 synaptogenesis inhibitor project, biophysical, thermal shift, single point; recombinant FGF22 thermal shift, SYPRO orange fluorescence; percent of sucrose octasulfate shift, DMSO zero; activity (Tm shift, normalised), % at 9.99 µM; actives 1.5% (n = 340,000);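 active = mean Tm shift, scaled 0 neutral to 100 positive control, at about 1.3% or above, every replicate too, limit read from the data; inconclusive = no clear call, values can overlap the other calls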
# Target sequence (Q9HCT0 whole entry, looked up): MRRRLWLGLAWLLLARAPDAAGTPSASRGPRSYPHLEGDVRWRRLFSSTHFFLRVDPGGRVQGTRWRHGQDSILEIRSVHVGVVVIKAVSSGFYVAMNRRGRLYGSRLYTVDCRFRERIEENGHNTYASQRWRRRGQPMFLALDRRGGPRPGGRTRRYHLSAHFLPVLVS
# PglD inh – C. jejuni PglD acetyltransferase inhibitors, primary screen, biochemical, DTNB colorimetric, single point; actives 0.098% (n = 360,000); inhibition, % at 12.5 µM; UDP-N-acetylbacillosamine N-acetyltransferase PglD (Campylobacter jejuni); AID 602405, 2012; purified PglD enzyme, DTNB colorimetric CoA detection; in the data active = inhibition above about 16%, passing the limit was not always enough; inconclusive = no clear call, values can overlap the other calls
# C2C12 statin – suppressors of statin myotoxicity in C2C12 myotubes, primary screen, cell-based, single point, plate reader. C2C12 myotubes + simvastatin, ATP luminescence, 48 h; scaled: DMSO 0, geranylgeraniol control 100. rescue of ATP level, % at 7.49 µM. actives 0.78% (n = 330,000);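 active = mean ATP rescue above about 67%, or every replicate alone reaching that limit, limit read from the data, passing the limit was not always enough; inconclusive = no clear call, values can overlap the other calls; inactive = mean under the limit and some replicate under it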;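 note: myotubes were challenged with 10 µM simvastatin during compound exposure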
# E-selectin induc – E-selectin induction in HUVECs, primary screen, imaging, HUVEC, immunofluorescence imaging, single point; activation, % at 7.58 µM; AID 686992, 2013; P16581; actives 0.37% (n = 260,000); normalized: neutral wells 0, TNF-alpha wells 100;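 active = mean E-selectin-positive cell signal at least 10% of the positive control, reached in at least 60% of replicates, without over 20% cell loss; inconclusive = no rule given, readout overlaps actives, possibly toxicity-flagged; inactive = the rest, including those meeting only one limit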
#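 System: HUVEC, human umbilical vein endothelial cells; quantity: 3,000 cells/well; buffer or medium: EGM-2 medium, gelatin-coated wells; dosing: single-point compound dose; detection: immunofluorescence imaging; evaluation: % PE-positive cells; benchmarks: TNF-alpha, DMSO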
# DENV2 CPE – inhibitors of DENV2 cytopathic effect, primary screen, cell-based, plate reader, single concentration. DENV2-infected cells, cytopathic effect rescue. CPE inhibition, % at 9.99 µM. actives 1.7% (n = 350,000); in the data active = CPE inhibition above about 20%, passing the limit was not always enough; inconclusive = no clear call, values can overlap the other calls; tested in BHK-21 cells;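 note: 0% = median of neutral control wells and 100% = median of positive control wells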
# XiGFP reactiv – activators of inactive X chromosome reactivation, primary screen, imaging, XiGFP fibroblasts, GFP high-content imaging, set 2. XiGFP mouse fibroblasts, % GFP-positive cells imaging, 3 d; cells co-treated with 5-aza-dC sensitizer; scaled so ellipticine positive control = 100%. actives 0.055% (n = 360,000). activation, % at 7.58 µM;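 active = mean normalized replicate activation at least 10% and every replicate at or above 10%; inconclusive = only one of the two criteria met; inactive = mean below 10% and not all replicates reach 10%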;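 note: 0% = median of on-plate neutral control wells and 100% = ellipticine 6 µM median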
#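 Material: SV40-immortalized XiGFP fibroblast cells, line 68-5-11 | Buffer or medium: DMEM containing 5-aza-dC | Dosing: One concentration, pinned | Times: 3 d treatment, 15 min room-temperature fixation | Controls: Ellipticine 6 µM positive control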
# An asterisk follows results filed as active; ? = inconclusive; nt = not tested or not shown.
SMILES,FGF22 binding,PglD inh,C2C12 statin,E-selectin induc,DENV2 CPE,XiGFP reactiv
COc1ccc2c3c(n(C)c2c1)[C@H](CO)N(C(=O)CC1CC1)CC31CN(Cc2ccccc2)C1,0.0,nt,nt,-0.4,10.4,0.1
CC(C)NC(=O)Nc1cccc2c1O[C@@H](CN(C)Cc1ccc(C(=O)Nc3ccccc3N)cc1)[C@@H](C)CN([C@@H](C)CO)C2=O,0.1,nt,nt,-3.5,-4.3,0.0
C[C@H]1CN([C@@H](C)CO)C(=O)c2cc(C#CCN(C)C)cnc2O[C@H]1CN(C)Cc1ccc(F)cc1,-0.1,-1.1,-6.4,-0.3,32.1*,-0.2
C=CC(C)(O)CCC=C(C)C (stereo not given),0.3,-3.0,-1.2,nt,101.1*,nt
COc1ccc2c3c([nH]c2c1)[C@H](CO)N(C(=O)c1cnccn1)CC31CN(S(C)(=O)=O)C1,-0.1,nt,nt,0.4,17.3,0.5
COCC(=O)Nc1ccc2c(c1)[C@@H]1C[C@@H](CC(=O)NCC3CC3)O[C@@H](CO)[C@@H]1O2,0.0,-2.2,0.0,-0.2,-1.8,0.1
Cc1cc(Cl)c2oc(C(=O)N(C)CCCCN3CCOCC3)c(C)c2c1,-0.1,1.1,-7.7,nt,22.2*,0.1
O=C(CNC(=O)c1cnccc1C(F)(F)F)c1cccc(Cl)c1,0.0,7.7,77.8*,nt,0.5,0.0
CN(Cc1ccccc1)S(=O)(=O)c1ccc2[nH]c(=O)oc2c1,-0.1,-3.1,-6.4,-0.1,-3.7,0.0
C[C@H](CO)N1C[C@H](C)[C@@H](CN(C)C(=O)Nc2ccc(F)cc2)Oc2ncc(C#Cc3ccc(F)cc3)cc2C1=O,0.1,-3.7,41.7,-0.2,3.9,0.4
Cc1cc(Br)ccc1NC(=O)CNC(=O)Cc1ccc(S(=O)(=O)N2CCOCC2)s1,nt,2.3,-2.6,3.2,39.1*,-0.1
O=c1[nH]c(CN2CCOCC2)nc2ccccc12,43.1*,4.5,2.2,2.2,-4.1,0.0
CN(C)CC(=O)N1CC[C@H]2[C@@H]1c1cc(-c3ccccc3F)ccc1N(C)[C@H]2CO,0.1,-0.2,-12.1,0.0,21.5*,-0.1
COc1ccccc1Nc1nc2ccc(C)cc2cc1C#N,nt,-1.8,nt,nt,nt,nt
O=C(c1ccccc1)N1C[C@H]2[C@@H](c3ccccc31)[C@@H](CO)N2S(=O)(=O)c1ccccc1,-0.1,1.4,-3.4,0.0,7.6,0.4
CC(C)=N/N=c1\scc(C)n1Cc1ccco1,42.9*,nt,nt,1.6,-0.8,0.0
CCN(CC)S(=O)(=O)c1ccc2c(c1)N(CC(=O)NCCN1CCOCC1)C(=O)CO2,0.0,-2.6,115.9*,8.6,6.5,0.0
COc1ccc(S(=O)(=O)Nc2ccc3c(c2)C(=O)N([C@H](C)CO)C[C@H](C)[C@H](CN(C)S(C)(=O)=O)OCCCC[C@@H](C)O3)cc1,-0.2,0.9,nt,-0.1,20.3*,-0.1
COc1ccc([N+](=O)[O-])cc1NC(=O)CCN1CCN(C)CC1,0.2,nt,nt,nt,11.5,0.0
CCOc1ccc(NC(=O)c2ccc(NC(=O)c3ccc(CN4CCOCC4)cc3)cc2)cc1,1.2,nt,-0.4,10.3,-1.6,0.1
CN(C)C(=O)c1cccc(-c2ccccc2[C@@H]2[C@H](C#N)N(C(=O)C3CCCCC3)[C@H]2CO)c1,-0.2,nt,nt,0.5,73.1*,0.0
C[C@@H]1C=C(C(=O)N2CCN(Cc3ccc4c(c3)OCO4)CC2)O[C@H](OCCCCO)C1,0.2,0.4,17.2,-0.1,21.4*,0.7
O=C(Cn1sc2ccccc2c1=O)Nc1ccc(F)cc1,43.1*,-3.5,17.8,0.0,-13.9,0.3
COc1cccc(C(=O)Nc2ccc3c(c2)OC[C@@H](C)N(C(C)=O)C[C@@H](C)[C@H](OC)CN(C)C3=O)c1,0.2,0.8,-0.2,-0.1,?,0.1
O=C(N/N=C/c1cccn1-c1ccc([N+](=O)[O-])cc1)c1cccnc1,0.1,-0.7,3.8,0.5,115.8*,0.0
SMILES,FGF22 binding,PglD inh,C2C12 statin,E-selectin induc,DENV2 CPE,XiGFP reactiv
O=C(NCC1CCCCC1)[C@H]1[C@H](CO)[C@H]2Cn3c(ccc(-c4ccccc4F)c3=O)[C@@H]1N2,0.1,-9.3,-9.4,0.6,-8.3,0.1
COc1cc(/C=C/C(=O)O)ccc1S(=O)(=O)N1CCCc2ccccc21,43.5*,nt,nt,nt,4.5,0.0
CO[C@H]1CN(C)C(=O)c2cc(NC(=O)C3CCC3)ccc2OC[C@@H](C)N(Cc2ccncc2)C[C@@H]1C,-0.5,-3.1,3.0,0.2,52.0*,0.0
O=C(C[C@H]1C=C[C@H](NS(=O)(=O)c2ccccc2)[C@H](CO)O1)N1CCC(Cc2ccccc2)CC1,nt,nt,nt,-0.2,96.3*,-0.3
CCCN1CCN(CCCNC(=O)c2ccc3nc(N4CCC(C)CC4)sc3c2)CC1,-0.2,-1.9,-9.9,-0.1,-7.0,-0.1
CN1[C@@H]2c3ccc(-c4ccccc4)c(=O)n3C[C@H]1[C@H](CO)[C@H]2C(=O)NCCc1ccccc1,0.2,2.9,4.3,-0.2,-4.4,0.1
Cc1ccc(-c2csc(NC(=O)c3ccc(S(=O)(=O)N4CCc5ccccc54)cc3)n2)cc1,0.0,-4.4,25.2,1.8,25.4*,0.4
C[C@H](CO)N1C[C@H](C)[C@@H](CN(C)Cc2ccc(C(=O)O)cc2)OCCCC[C@H](C)Oc2ccc(NC(=O)Nc3ccccc3)cc2C1=O,-0.5,2.2,7.1,nt,-8.8,0.2
CC(C)C[C@@H]1COc2cc(NCCO)ccc2S(=O)(=O)N1,0.6,nt,nt,0.0,59.4*,0.2
Cc1noc(C)c1NC(=O)N(C)C[C@@H]1OCCCC[C@H](C)Oc2ccc(NC(=O)NC3CCCCC3)cc2C(=O)N([C@@H](C)CO)C[C@H]1C,1.5*,2.0,nt,nt,43.9*,0.3
O=C(Nc1cccc(F)c1)N[C@@H]1CC[C@H](CCNS(=O)(=O)c2cccc(Cl)c2)O[C@H]1CO,-0.1,-166.9,-12.3,0.9,3.2,-0.4
CCC(=O)N1CC2(C1)[C@H](c1ccc(-c3ccccc3C)cc1)[C@H](CO)N2C(=O)CC,-0.2,nt,nt,0.0,-10.7,0.2
